Here are results for 13 compounds from ChEMBL document CHEMBL1140914, “Synthesis and in vitro and in vivo evaluation of 18F-labeled positron emission tomography (PET) ligands for imaging the vesicular acetylcholine transporter” (J Med Chem, 2009).

As a reminder, the Ki is a dissociation constant, usually derived from enzyme kinetics or from competition with a known ligand. High values mean a looser hold on the target, low ones a stronger hold on the target. One may read the Kd as the concentration at which binding is half-saturated.

The target in experiment [1] is T1, Vesicular acetylcholine transporter (Homo sapiens, UniProt Q16572).
T1 sequence (Q16572 whole entry): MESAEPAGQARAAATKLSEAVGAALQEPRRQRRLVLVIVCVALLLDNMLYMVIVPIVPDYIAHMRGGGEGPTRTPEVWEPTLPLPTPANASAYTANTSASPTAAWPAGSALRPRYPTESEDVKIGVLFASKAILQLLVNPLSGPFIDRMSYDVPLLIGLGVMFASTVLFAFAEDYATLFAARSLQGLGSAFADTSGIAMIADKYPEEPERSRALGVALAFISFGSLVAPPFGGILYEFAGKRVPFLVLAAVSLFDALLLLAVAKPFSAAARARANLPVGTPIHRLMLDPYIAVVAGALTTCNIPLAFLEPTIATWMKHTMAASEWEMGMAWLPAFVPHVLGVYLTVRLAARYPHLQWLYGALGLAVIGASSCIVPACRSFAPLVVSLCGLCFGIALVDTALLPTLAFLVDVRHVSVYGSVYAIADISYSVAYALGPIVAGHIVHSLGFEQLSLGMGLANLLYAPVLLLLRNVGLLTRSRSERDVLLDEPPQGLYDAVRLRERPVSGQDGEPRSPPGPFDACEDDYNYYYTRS
Kind of experiment: Displacement of [3H]vesamicol from human vesicular acetylcholine transporter expressed in rat PC12 cells by liquid scintillation spectrometry. It counts as cell-based, PC-12. (In general: In a radioligand displacement assay an active substance lowers the binding of a labelled ligand.)

The nature of experiment [2]: Displacement of [3H]DTG from sigma2 receptor in rat liver membrane. It counts as cell membranes. In outline: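 Rat liver membrane homogenate (~300 μg protein) incubated 2 h at room temperature with ~5 nM [3H]DTG plus 1 μM (+)-pentazocine to mask σ1 sites. Haloperidol 10 μM defines nonspecific binding. Filtered and counted.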
Experiment [3] addresses Sigma non-opioid intracellular receptor 1 (Cavia porcellus, UniProt Q60492). Kind of experiment: Displacement of [3H](+)-pentazocine from sigma1 receptor in guinea pig brain membrane by liquid scintillation counting. It counts as cell membranes.
A short description of experiment [4]: Selectivity ratio of Ki for human vesicular acetylcholine transporter to Ki for sigma1 receptor in guinea pig brain membrane. It counts as cell membranes.

Chain of Sigma non-opioid intracellular receptor 1 (Q60492 whole entry): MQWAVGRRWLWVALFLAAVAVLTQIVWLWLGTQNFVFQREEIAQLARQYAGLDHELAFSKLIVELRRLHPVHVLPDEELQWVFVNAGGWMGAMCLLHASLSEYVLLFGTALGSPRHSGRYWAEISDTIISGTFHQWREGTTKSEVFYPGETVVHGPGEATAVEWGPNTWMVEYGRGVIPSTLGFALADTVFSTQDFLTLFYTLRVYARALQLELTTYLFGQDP

Turning to `O=C(c1ccc([N+](=O)[O-])cc1)C1CCN([C@@H]2Cc3ccccc3C[C@H]2O)CC1` (racemic), in experiment [1], affinity was put at a Ki of 0.48 nM.
In experiment [2], `O=C(c1ccc(F)cc1)C1CCN([C@@H]2Cc3ccccc3C[C@H]2O)CC1` (stereo in doubt; (-)-9e) came in with a Ki of 319 nM.
With `O=C(c1ccc(Br)cc1)C1CCN([C@@H]2Cc3ccccc3C[C@H]2O)CC1` (racemic), the values for the inhibition constant Ki in experiment [1], in experiment [3] and in experiment [2] were 0.25 nM, 298 nM and 593 nM, respectively. In addition, in experiment [4], the Ratio Ki amounted to 1190.
`O[C@@H]1Cc2cccc(OCCCF)c2C[C@H]1N1CCC(c2ccccc2)CC1`: in experiment [1], the Ki amounted to 0.77 nM.
Take `O=C(c1ccc(F)cc1)C1CCN([C@@H]2Cc3ccccc3C[C@H]2O)CC1` (stereo in doubt; (+)-9e): affinity in experiment [2] was put at a Ki of 278 nM.
For `O[C@@H]1Cc2cccc(OC/C=C/I)c2C[C@H]1N1CCC(c2ccccc2)CC1`, the affinity in experiment [1], expressed as Ki, was 0.45 nM.
On to `O[C@@H]1CC[C@H](OCc2ccc(F)cc2)C[C@H]1N1CCC(c2ccccc2)CC1`, for which the Ki in experiment [1] amounted to 10.7 nM; in experiment [3], 30.6 nM; in experiment [2] it was 18.5 nM.
`NCC1(c2ccccc2)CCN([C@@H]2Cc3c(I)cccc3C[C@H]2O)CC1` gave a Kd in experiment [1] of 3 nM.
For `O[C@@H]1CCCC[C@H]1N1CCC(c2ccccc2)CC1` [VESAMICOL], the affinity in experiment [2], expressed as Ki, was 34.5 nM.
With `O=C(c1ccccc1)C1CCN([C@@H]2Cc3ccccc3C[C@H]2O)CC1` (racemic), the values for the Ki in experiment [1], in experiment [3] and in experiment [2] were 4.3 nM, 220 nM and 320 nM, respectively. In addition, the Ratio Ki in experiment [4] is 51.
For the compound `O[C@@H]1C[C@H](OCc2ccc(F)cc2)CC[C@H]1N1CCC(c2ccccc2)CC1`, the inhibitory constant (Ki) was 330 nM in experiment [1], 21.3 nM in experiment [3] and 15.8 nM in experiment [2].
For `O[C@@H]1CCN(Cc2ccc(F)cc2)C[C@H]1N1CCC(c2ccccc2)CC1`, the inhibitory constant (Ki) turned out to be 0.22 nM in experiment [1], 21.6 nM in experiment [3] and 35.9 nM in experiment [2]. Further, the Ratio Ki in experiment [4] turned out to be 98.
Turning to `O=C(c1ccc(F)cc1)C1CCN([C@@H]2Cc3ccccc3C[C@H]2O)CC1` (racemic), the inhibitory constant (Ki) in experiment [2] was 251 nM.
